ChEMBL document CHEMBL1125117, “Substituted 1,3-dihydro-2H-pyrrolo[2,3-b]pyridin-2-ones as potential antiinflammatory agents” (1990)

What was measured:
[1] = tested on: Rattus norvegicus; experiment: In vivo inhibitory activity against cells in reverse passive Arthus reaction (RPAR) assay at dose 25 mg/kg in the pleural cavity of rats.; type: functional
In short: (§1)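 Male rats, five per group, dosed orally 1 h before iv BSA antigen (5 mg). Rabbit anti-BSA IgG (0.5 mg) given intrapleurally 30 min later. At 4 h, pleural exudate volume was measured and neutrophils counted (Coulter) after saline-EDTA lavage. Reported as % reduction in cells and fluid relative to control.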

[2] = tested on: Rattus norvegicus; experiment: In vivo inhibitory activity against fluid in reverse passive Arthus reaction (RPAR) assay at dose 25 mg/kg in the pleural cavity of rats.; type: functional; in short: as §1
[3] = molecular target: T1, Polyunsaturated fatty acid 5-lipoxygenase (Homo sapiens) (UniProt P09917); experiment: In vitro inhibitory activity against 5-lipoxygenase in human polymorphonuclear (PMN) cells; details: concentration not given here
T1 sequence (whole entry): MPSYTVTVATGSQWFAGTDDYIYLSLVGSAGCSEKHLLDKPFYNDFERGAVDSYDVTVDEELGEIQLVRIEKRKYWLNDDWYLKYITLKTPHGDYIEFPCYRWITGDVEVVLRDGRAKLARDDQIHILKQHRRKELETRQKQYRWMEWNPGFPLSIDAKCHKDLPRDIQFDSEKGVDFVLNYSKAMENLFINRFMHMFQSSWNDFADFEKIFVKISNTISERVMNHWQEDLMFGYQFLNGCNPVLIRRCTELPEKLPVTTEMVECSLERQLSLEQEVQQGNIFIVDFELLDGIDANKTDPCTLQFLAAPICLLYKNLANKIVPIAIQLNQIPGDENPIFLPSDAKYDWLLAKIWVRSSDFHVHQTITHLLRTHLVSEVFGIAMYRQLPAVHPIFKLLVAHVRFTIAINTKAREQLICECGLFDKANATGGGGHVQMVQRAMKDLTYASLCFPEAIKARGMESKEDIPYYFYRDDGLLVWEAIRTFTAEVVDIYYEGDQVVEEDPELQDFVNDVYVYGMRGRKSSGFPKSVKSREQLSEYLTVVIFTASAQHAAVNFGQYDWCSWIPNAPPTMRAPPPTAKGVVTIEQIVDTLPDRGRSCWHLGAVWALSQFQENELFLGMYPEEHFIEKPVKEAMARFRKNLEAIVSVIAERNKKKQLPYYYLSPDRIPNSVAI
In short: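 Human PMN neutrophils (2×10^7 cells/mL) in HEPES buffer with 1 mM CaCl2, preincubated 4 min with test compound in DMSO vehicle. Then stimulated with [14C]arachidonic acid plus calcium ionophore A23187 for 5 min and stopped with methanol. 5-HETE was quantitated by HPLC. Reported as % inhibition versus vehicle, tested at 15 μM.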

[4] = tested on: Rattus norvegicus; experiment: In vivo antiinflammatory activity against edema formation in the injected(primary) paw of the rat(before edema stimulation) at dose 25 mg/kg; type: functional
In short: (§2)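 Adjuvant arthritis in rats, prophylactic regimen. Oral dosing began 1 h before challenge and continued for 21 consecutive days. Heat-killed M. tuberculosis in paraffin oil (6 mg/mL), 0.1 mL injected into the left hind paw, with methylcellulose-treated controls. Both hind paw volumes measured by plethysmograph on day 21. Reported as % change relative to control.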

[5] = tested on: Rattus norvegicus; experiment: In vivo effect on prostaglandin and leukotriene mediated production in rat pleural cavity was assessed by the inhibition of LTE4 in 5-lipoxygenase/ cyclooxygenase at dose 25 mg/kg; type: functional
In short: (§3)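 Rat reversed passive Arthus pleurisy, oral dosing 1 h before challenge. BSA given iv (5 mg), then rabbit anti-BSA IgG intrapleurally 30 min later. At 4 h, exudate was collected into indomethacin/NDGA and its volume recorded. Neutrophils were counted by Coulter counter. TXB2 and LTE4 in ethanol-extracted supernatant were measured by RIA with tritiated recovery spikes. Reported as % inhibition versus control.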

[6] = tested on: Rattus norvegicus; experiment: In vivo effect on prostaglandin and leukotriene mediated production in rat pleural cavity was assessed by the inhibition of TxB2 in 5-lipoxygenase/ cyclooxygenase at dose 25 mg/kg
[7] = tested on: Rattus norvegicus; experiment: In vivo effect on prostaglandin and leukotriene mediated production in rat pleural cavity was assessed by the inhibition of cell influx in 5-lipoxygenase/ cyclooxygenase at dose 25 mg/kg; type: functional; in short: as §3
[8] = tested on: Rattus norvegicus; experiment: In vivo antiinflammatory activity against edema formation in the noninjected(secondary) paw of the rat (before edema stimulation) at dose 25 mg/kg; type: functional; in short: as §2
[9] = molecular target: Cyclooxygenase (Homo sapiens) (UniProt P35354+P23219); experiment: In vitro inhibitory activity against Prostaglandin G/H synthase in human platelets; parameters: concentration or dose not given beside the values; details: concentration not given here
In short: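 Human platelets (2×10^5/mL) in HEPES buffer with 0.5 mM EGTA and 1.5 mM CaCl2, incubated 4 min with compound in DMSO vehicle. Then given [14C]arachidonic acid and A23187 ionophore for 5 min and stopped with methanol. HHT was measured by reverse-phase HPLC. Reported as % inhibition of HHT versus vehicle, at 15 μM.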

[10] = tested on: Rattus norvegicus; experiment: In vivo effect on prostaglandin and leukotriene mediated production in rat pleural cavity was assessed by the inhibition of fluid volume in 5-lipoxygenase/ cyclooxygenase at dose 25 mg/kg; type: functional; details: for inhibition in vivo at 25 mg/kg: Rattus norvegicus, Pleural cavity; for Inhibition: 25 mg/kg; in short: as §3
[11] = tested on: Rattus norvegicus; experiment: In vivo effect on prostaglandin and leukotriene mediated production in rat pleural cavity was assessed by the inhibition of TXB2 in 5-lipoxygenase/ cyclooxygenase at dose 25 mg/kg; type: functional; in short: as §3
[12] = tested on: Rattus norvegicus; experiment: In vivo antiinflammatory activity against edema formation in the injected(primary) paw of the rat(after edema stimulation) at dose 25 mg/kg; type: functional
In short: (§4)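 Adjuvant arthritis in rats, therapeutic regimen. Heat-killed M. tuberculosis in paraffin oil (6 mg/mL), 0.1 mL injected into the left hind paw. Lesion allowed to develop 7 days before the first oral dose, with methylcellulose-treated controls. Paw volumes measured by plethysmograph, final reading on day 21. Reported as % change in paw volume relative to control.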

[13] = tested on: Rattus norvegicus; experiment: In vivo antiinflammatory activity against edema formation in the noninjected(secondary) paw of the rat (after edema stimulation) at dose 25 mg/kg; type: functional; in short: as §4
[14] = tested on: Rattus norvegicus; experiment: In vivo effect on prostaglandin and leukotriene mediated production in rat pleural cavity was assessed by the inhibition of cell influx in 5-lipoxygenase/ cyclooxygenase at dose 1.0 mg/kg; type: functional; in short: as §3
[15] = tested on: Rattus norvegicus; experiment: In vivo effect on prostaglandin and leukotriene mediated production in rat pleural cavity was assessed by the inhibition of fluid volume in 5-lipoxygenase/ cyclooxygenase at dose 1.0 mg/kg; type: functional; in short: as §3
[16] = tested on: Rattus norvegicus; experiment: In vivo antiinflammatory activity against edema formation in the noninjected(secondary) paw of the rat (after edema stimulation) at dose 2.0 mg/kg; type: functional
[17] = tested on: Rattus norvegicus; experiment: In vivo antiinflammatory activity against edema formation in the noninjected(secondary) paw of the rat (before edema stimulation) at dose 2.0 mg/kg; type: functional; in short: as §2

Row | Structure (SMILES) | inhibition in vivo at 25 mg/kg [1] | inhibition in vivo at 25 mg/kg [2] | inhibition [3] | also measured
1 | CC1(C)C(=O)N(c2ccc(Cl)cc2)c2ccccc21 | 0% | 0% |  | 
2 | CC1(F)C(=O)N(c2ccccc2)c2ncccc21 (centres undefined) | 50% | 35% | 0% | 
3 | CC1(C)C(=O)N(c2cccc(Cl)c2)c2ncccc21 | 51% | 49% | 3% | inhibition in vivo at 25 mg/kg [4]: 0%; inhibition in vivo at 25 mg/kg [5]: 59%; TxB2 inhibition [6]: 62%; inhibition in vivo at 25 mg/kg [7]: 51%; inhibition in vivo at 25 mg/kg [8]: 31%; inhibition [9]: 0%; inhibition in vivo at 25 mg/kg [10]: 49%
4 | CCCCC1(C)C(=O)N(c2ccccc2)c2ncccc21 (centres undefined) | 21% | 5% | 13% | 
5 | COc1ccc(N2C(=O)C(C)(C)c3cccnc32)cc1 | 63% | 42% | 11% | inhibition in vivo at 25 mg/kg [4]: 0%; inhibition in vivo at 25 mg/kg [7]: 63%; inhibition in vivo at 25 mg/kg [8]: 0%; inhibition in vivo at 25 mg/kg [11]: 34%
6 | CC1C(=O)N(c2ccccc2)c2ncccc21 (centres undefined) | 29% | 18% | 0% | 
7 | CC(C)c1ccc(N2C(=O)C(C)(C)c3cccnc32)cc1 | 29% | 6% | 0% | 
8 | CC1(C)C(=O)N(c2ccc(F)cc2F)c2ncccc21 | 61% | 19% | 7% | 
9 | CSC1(C)C(=O)N(c2ccccc2)c2ncccc21 (centres undefined) | 34% | 53% | 21% | 
10 | CC1(C)C(=O)N(c2ccc(Cl)cc2)c2ncccc21 |  |  | 13% | inhibition in vivo at 25 mg/kg [4]: 13%; ED50 [1]: 4.5 mg/kg; inhibition in vivo at 25 mg/kg [12]: 31%; ED50 [2]: 27.9 mg/kg; inhibition in vivo at 25 mg/kg [7]: 73%; inhibition in vivo at 25 mg/kg [13]: 54%; inhibition in vivo at 25 mg/kg [8]: 65%; inhibition [9]: 47%; inhibition in vivo at 25 mg/kg [11]: 78%; Inhibition [10]: 83%; inhibition in vivo at 25 mg/kg [10]: 83%
11 | CC1(Sc2ccccc2)C(=O)N(c2ccccc2)c2ncccc21 (centres undefined) | 0% | 0% |  | 
12 | CC1(C)C(=O)N(c2ccc(Cl)c(Cl)c2)c2ncccc21 | 26% | 25% | 0% | inhibition in vivo at 25 mg/kg [5]: 46%; TxB2 inhibition [6]: 44%; inhibition in vivo at 25 mg/kg [7]: 26%; inhibition [9]: 0%; inhibition in vivo at 25 mg/kg [10]: 25%
13 | CC1(C)C(=O)Nc2ncccc21 | 46% | 38% |  | 
14 | CC1(C)C(=O)N(c2ccc(S(C)(=O)=O)cc2)c2ncccc21 | 42% | 0% | 13% | 
15 | CCC1(CC)C(=O)N(c2ccccc2)c2ncccc21 | 13% | 0% | 12% | 
16 | CSc1ccc(N2C(=O)C(C)(C)c3cccnc32)cc1 | 29% | 37% | 23% | 
17 | C[S+]([O-])c1ccc(N2C(=O)C(C)(C)c3cccnc32)cc1 (centres undefined) | 39% | 0% | 11% | 

Row | Structure (SMILES) | inhibition in vivo at 25 mg/kg [1] | inhibition in vivo at 25 mg/kg [2] | inhibition [3] | also measured
18 | CC1(C)C(=O)N(c2ccc(Cl)cc2Cl)c2ncccc21 | 16% | 8% | 20% | 
19 | Cc1c(Cl)cccc1N1C(=O)C(C)(C)c2cccnc21 | 14% | 0% | 7% | 
20 | CC1(C)C(=O)N(Cc2ccc(Cl)cc2)c2ncccc21 | 6% | 0% | 26% | 
21 | CN1C(=O)C(C)(C)c2cccnc21 | 69% | 53% |  | inhibition in vivo at 25 mg/kg [7]: 69%; inhibition in vivo at 25 mg/kg [11]: 17%; Inhibition [10]: 53%; inhibition in vivo at 25 mg/kg [10]: 53%
22 | CC1(Cc2ccccc2)C(=O)N(c2ccccc2)c2ncccc21 (centres undefined) | 9% | 0% | 17% | 
23 | CC1(C)C(=O)N(c2ccccc2Cl)c2ncccc21 | 14% | 3% | 0% | 
24 | CC1(C)C(=O)N(c2cc(Cl)cc(Cl)c2)c2ncccc21 | 49% | 33% |  | 
25 | CC1(C)C(=O)N(c2ccc(Cl)cc2)c2ncc(Br)cc21 | 29% | 0% | 34% | 
26 | CC(C)(C(=O)[O-])c1cccnc1Nc1ccc(Cl)cc1.[Na+] |  |  | 0% | inhibition in vivo at 25 mg/kg [4]: 14%; ED50 [1]: 11.3 mg/kg; inhibition in vivo at 25 mg/kg [5]: 76%; TxB2 inhibition [6]: 81%; ED50 [2]: 9.6 mg/kg; inhibition in vivo at 25 mg/kg [7]: 62%; inhibition in vivo at 25 mg/kg [8]: 34%; inhibition [9]: 28%; inhibition in vivo at 25 mg/kg [10]: 71%
27 | COCCSC1(C)C(=O)N(c2ccccc2)c2ncccc21 (centres undefined) | 26% | 23% | 0% | 
28 | CC(C)N1C(=O)C(C)(C)c2cccnc21 | 34% | 14% | 6% | 
29 | COc1ccc2c(c1)c(CC(=O)O)c(C)n2C(=O)c1ccc(Cl)cc1 [INDOMETHACIN] |  |  |  | inhibition in vivo at 1 mg/kg [14]: 48%; inhibition in vivo at 1 mg/kg [15]: 24%; inhibition in vivo at 2 mg/kg [16]: 88%; inhibition in vivo at 2 mg/kg [17]: 70%
30 | CC1(C)C(=O)N(c2cccc(C(F)(F)F)c2)c2ncccc21 | 35% | 10% | 34% | 
31 | CCC1(C)C(=O)N(c2ccccc2)c2ncccc21 (centres undefined) | 36% | 12% | 13% | 
32 | CC1(C)C(=O)N(c2ccc(Br)cc2)c2ncccc21 | 46% | 55% | 11% | 
33 | CC1(C)C(=S)N(c2ccc(Cl)cc2)c2ncccc21 | 41% | 42% | 17% | 
34 | CC1(C)C(=O)N(Cc2ccccc2)c2ncccc21 | 12% | 12% | 2% | 
